Laboratory results as given in ChEMBL document CHEMBL1126752, “Synthesis and biological activity of cis-(3aR)-(-)-2,3,3a,4,5,9b-hexahydro- 3-propyl-1H-benz[e]indole-9-carboxamide: a potent and selective 5-HT1A receptor agonist with good oral availability” (J Med Chem, 1993).
The source made the active and inactive calls. The rule behind the calls is not given here.

Legend:
[1] = biological target: T1, 5-hydroxytryptamine receptor 1A (Homo sapiens, UniProt P08908); test: Binding affinity against [3H]8-OH-DPAT-labeled 5-hydroxytryptamine 1A receptor sites in cloned CHO cells; type: cell-based
T1 sequence (P08908 whole entry): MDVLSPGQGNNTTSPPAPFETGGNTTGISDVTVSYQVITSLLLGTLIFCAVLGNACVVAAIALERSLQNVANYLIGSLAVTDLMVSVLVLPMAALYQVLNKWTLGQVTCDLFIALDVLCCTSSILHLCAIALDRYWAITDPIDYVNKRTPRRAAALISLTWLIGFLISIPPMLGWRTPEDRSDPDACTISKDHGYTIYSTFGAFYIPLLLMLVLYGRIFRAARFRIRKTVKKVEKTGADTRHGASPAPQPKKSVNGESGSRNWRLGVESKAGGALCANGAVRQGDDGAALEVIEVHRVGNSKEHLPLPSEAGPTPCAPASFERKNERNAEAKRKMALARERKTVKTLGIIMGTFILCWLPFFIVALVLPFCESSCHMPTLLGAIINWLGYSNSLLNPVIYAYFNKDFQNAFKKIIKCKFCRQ
Outline: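 Competition binding against [3H]-8-OH-DPAT (85 Ci/mmol, 1.2 nM) using 11 dilutions of test compound. Receptor was cloned mammalian 5-HT1A expressed in CHO-K1 cells. IC50 from a one-site nonlinear least-squares fit, converted to Ki by Cheng-Prusoff. Ki reported ±SEM.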

Mus musculus [2] = test: Swimming activity of the treated mice/control mice at 12 umol/kg, sc; type: functional
Mus musculus [3] = test: Swimming activity of the treated mice/control mice at 39 umol/kg, sc (p < 0.05); type: functional
[4] = Half-life in rats; type: ADME, organism-based; conditions: rat, in vivo
Outline: (§1)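 Male Sprague-Dawley rats (300 g) sampled from arterial catheters 24 h after surgery over 10-24 h. Dosing was 5 µmol/kg iv and 40 µmol/kg po, with oral rats fasted 18 h. Parent drug in blood measured by GC/MS after pH 11 dichloromethane extraction with internal standard, samples run in duplicate. Availability from po/iv AUC ratio (n = 4).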

Felis catus [5] = test: Maximum decrease in blood pressure observed following 1 mg/kg dose in anesthetized cat; type: functional; design: unit not given here
Outline: (§2)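 Adult cats (2.5-4.0 kg) anesthetized with ketamine 11 mg/kg im then chloralose 80 mg/kg iv. Animals paralyzed with gallamine, ventilated, and kept at 37-38 °C. Blood pressure recorded via femoral artery. Sympathetic activity quantified by cumulative integration. Increasing doses given iv cumulatively at 20-min intervals.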

Felis catus [6] = test: Maximum decrease in sympathetic nerve discharge in anesthetized cat; type: functional
Outline: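 Cats (2.5-4.0 kg) anesthetized with ketamine 11 mg/kg im then chloralose 80 mg/kg iv, paralyzed with gallamine and ventilated, rectal temperature kept at 37-38 °C. Increasing iv doses given cumulatively at 20-min intervals; sympathetic activity quantified by cumulative integration and expressed as percent of control.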

Felis catus [7] = test: Percent arterial blood pressure at sympathetic nerve discharge in anesthetized cat; type: functional; outline: as §2
Felis catus [8] = test: Inhibition of sympathetic nerve discharge (SND) in anesthetized cat; type: functional; outline: as §2
Mus musculus [9] = test: Swimming activity of the treated mice/control mice at 39 umol/kg, sc; type: functional
Mus musculus [10] = test: Swimming activity of the treated mice/control mice at 12 umol/kg, sc (p < 0.001); type: functional
Mus musculus [11] = test: Swimming activity of the treated mice/control mice at 3.9 umol/kg, sc; type: functional
Rattus norvegicus [12] = test: 5-HTP accumulation in corpus striatum of reserpinized rats following subcutaneous administration; type: functional; conditions: sc
Rattus norvegicus [13] = species on record: Rattus norvegicus; test: Inhibition of 5-HT1A cell firing in rats; type: functional
Outline: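 Male Sprague-Dawley rats (280-330 g) under chloral hydrate anesthesia (400 mg/kg ip), drug given iv via femoral vein in distilled water. Dorsal raphe serotonergic neurons recorded extracellularly and confirmed histologically by dye deposit. Firing rate followed by integrated ratemeter.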

Rattus norvegicus [14] = test: 5-HTP accumulation in hemispheres of reserpinized rats following subcutaneous administration; type: functional; conditions: sc
Rattus norvegicus [15] = test: 5-HTP accumulation in limbic system of reserpinized rats following subcutaneous administration; type: functional; conditions: sc
Rattus norvegicus [16] = test: DOPA accumulation in corpus striatum of reserpinized rats following subcutaneous administration at highest dose tested (50 umol/kg); Inactive; type: functional, organism-based
Rattus norvegicus [17] = test: DOPA accumulation in hemispheres of reserpinized rats following subcutaneous administration at highest dose tested (50 umol/kg); Inactive; type: functional, organism-based
Rattus norvegicus [18] = test: DOPA accumulation in limbic system of reserpinized rats following subcutaneous administration at highest dose tested (50 umol/kg); Inactive; type: functional, organism-based
Rattus norvegicus [19] = test: In vivo motor activity at 12.5 umol/kg (sc) in male rats expressed as accumulated counts/30 min (p < 0.001); type: functional
Rattus norvegicus [20] = species on record: Rattus norvegicus; test: Compound was tested for gross behavioral response in rats; partial 5-HT syndrome; type: functional, organism-based
Rattus norvegicus [21] = test: Oral availability obtained from blood plasma levels of the parent compound following 5 umol /kg intravenous and 40 umol /kg peroral administration; type: functional, organism-based; outline: as §1
Mus musculus [22] = test: Effect on hypothermia in mice following peroral administration; conditions: po
Mus musculus [23] = test: Effect on hypothermia in mice following subcutaneous administration; conditions: sc
[24] = Half-life time in rats; type: ADME, organism-based; conditions: rat, in vivo
Outline: (§3)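 Male Sprague-Dawley rats (300 g) with arterial catheters, sampled from 24 h after surgery for 10-24 h; oral groups starved 18 h with free water. Blood levels measured by GC/MS with internal standard, samples run in duplicate. Availability from po vs iv AUC (n = 4), dosed 1 μmol/kg iv and 20 μmol/kg po.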

Mus musculus [25] = test: Swimming activity of the treated mice/control mice at 1.2 umol/kg, sc; type: functional
Mus musculus [26] = test: Swimming activity of the treated mice/control mice at 4.0 umol/kg, sc (p < 0.001); type: functional
Mus musculus [27] = test: Swimming activity of the treated mice/control mice at 41 umol/kg, sc (p < 0.001); type: functional
Rattus norvegicus [28] = test: In vivo motor activity at 0.2 umol/kg (sc) in male rats expressed as accumulated counts/30 min (p < 0.05); type: functional
Rattus norvegicus [29] = test: 5-HTP accumulation in corpus striatum of reserpinized rats following peroral administration; type: functional; conditions: po
Rattus norvegicus [30] = test: 5-HTP accumulation in hemispheres of reserpinized rats following peroral administration; type: functional; conditions: po
Rattus norvegicus [31] = test: 5-HTP accumulation in limbic system of reserpinized rats following peroral administration; type: functional; conditions: po
Rattus norvegicus [32] = test: DOPA accumulation in corpus striatum of reserpinized rats following peroral administration at highest dose tested (50 umol/kg); Inactive; type: functional, organism-based
Rattus norvegicus [33] = test: DOPA accumulation in hemispheres of reserpinized rats following peroral administration at highest dose tested (50 umol/kg); Inactive; type: functional, organism-based
Rattus norvegicus [34] = test: DOPA accumulation in limbic system of reserpinized rats following peroral administration at highest dose tested (50 umol/kg); Inactive; type: functional, organism-based
Rattus norvegicus [35] = test: In vivo motor activity at 61 umol/kg (po) in male rats expressed as accumulated counts/30 min (p < 0.001); type: functional
Rattus norvegicus [36] = species on record: Rattus norvegicus; test: Compound was tested for gross behavioral response in rats; full-blown 5-HT syndrome; type: functional, organism-based
Rattus norvegicus [37] = test: Oral availability obtained from blood plasma levels of the parent compound following 1 uMol /kg intravenous and 20 umol /kg peroral administration; type: functional, organism-based; outline: as §3
Rattus norvegicus [38] = test: In vivo motor activity at 10 umol/kg (po) in male rats expressed as accumulated counts/30 min (p < 0.05)
Rattus norvegicus [39] = test: 5-HTP accumulation in corpus striatum of reserpinized rats following subcutaneous administration at highest dose tested (50 umol/kg); Inactive; type: functional, organism-based
Rattus norvegicus [40] = test: 5-HTP accumulation in hemispheres of reserpinized rats following subcutaneous administration at highest dose tested (50 umol/kg); Inactive; type: functional, organism-based
Rattus norvegicus [41] = test: 5-HTP accumulation in limbic system of reserpinized rats following subcutaneous administration at highest dose tested (50 umol/kg); Inactive; type: functional, organism-based
Rattus norvegicus [42] = species on record: Rattus norvegicus; test: Compound was tested for gross behavioral response in rats; no change; type: functional, organism-based

Compound | Ki [1] | Max decrease (Felis catus [5]) | Max decrease (Felis catus [6]) | BP (Felis catus [7]) | ED50 (Felis catus [8]) | Swimming activity (Mus musculus [10]) | ED50 (Rattus norvegicus [12]) | ED50 (Rattus norvegicus [13]) | ED50 (Rattus norvegicus [14]) | ED50 (Rattus norvegicus [15]) | Response (Rattus norvegicus [20]) | ED50 (Mus musculus [22]) | ED50 (Mus musculus [23]) | ED50 (Rattus norvegicus [16]) | ED50 (Rattus norvegicus [17]) | ED50 (Rattus norvegicus [18]) | also measured
CCCN1CC[C@H]2c3c(cccc3C(N)=O)CC[C@H]21 (stereo in doubt; (-)-3b) | 28 nM | – | – | – | – | – | – | – | – | – | – | – | – | – | – | – | Swimming activity (Mus musculus [2]): 0.7; Swimming activity (Mus musculus [3]): 1.7
CCCN1CCC2c3c(cccc3C(N)=O)CCC21 (racemic) | 2.9 nM | 63 | 33 | 82% | 0.1 µmol/kg | 6.6 | 0.95 µmol/kg | 0.009 µmol/kg | 1.25 µmol/kg | 0.93 µmol/kg | Partially active | 28 µmol/kg | 3.8 µmol/kg | – | – | – | half-life [4]: 1.5 h; Swimming activity (Mus musculus [9]): 2.9; Swimming activity (Mus musculus [11]): 1.2; NA (Rattus norvegicus [16]): inactive; NA (Rattus norvegicus [17]): inactive; NA (Rattus norvegicus [18]): inactive; Accumulated counts/30 min (Rattus norvegicus [19]): 88; bioavailability (Rattus norvegicus [21]): 70%
CCCN(CCC)C1CCc2cccc(O)c2C1 (racemic) [8-OH-DPAT] | – | 57 | 2 | 66% | 0.03 µmol/kg | 4.6 T/C | 0.052 µmol/kg | 0.006 µmol/kg | 0.063 µmol/kg | 0.052 µmol/kg | – | 30 µmol/kg | 3 µmol/kg | inactive | inactive | inactive | half-life [24]: 1 h; Swimming activity (Mus musculus [25]): 0.9 T/C; Swimming activity (Mus musculus [26]): 6.7 T/C; Swimming activity (Mus musculus [27]): 3.4 T/C; Accumulated counts/30 min (Rattus norvegicus [28]): 66; ED50 (Rattus norvegicus [29]): 7.9 µmol/kg; ED50 (Rattus norvegicus [30]): 7.6 µmol/kg; ED50 (Rattus norvegicus [31]): 3 µmol/kg; ED50 (Rattus norvegicus [32]): inactive; ED50 (Rattus norvegicus [33]): inactive; ED50 (Rattus norvegicus [34]): inactive; Accumulated counts/30 min (Rattus norvegicus [35]): 883; Response (Rattus norvegicus [36]): Active; bioavailability (Rattus norvegicus [37]): 2.4%; Accumulated counts/30 min (Rattus norvegicus [38]): 17
CCCN1CCC2c3c(cccc3C(N)=O)CC[C@@H]21 (single isomer, unassigned; (+)-3b) | – | – | – | – | – | – | – | – | – | – | – | – | – | inactive | inactive | inactive | ED50 (Rattus norvegicus [39]): inactive; ED50 (Rattus norvegicus [40]): inactive; ED50 (Rattus norvegicus [41]): inactive; Response (Rattus norvegicus [42]): inactive
CCCN1CCC2c3c(cccc3C(N)=O)CC[C@@H]21 (single isomer, unassigned; (+)-3a) | – | – | – | – | – | – | – | – | – | – | Partially active | – | – | inactive | inactive | inactive | –
